Assay results as given in ChEMBL document CHEMBL1133773, “Characterization of a novel analogue of 1alpha,25(OH)(2)-vitamin D(3) with two side chains: interaction with its nuclear receptor and cellular actions” (2000).
The source made the active and inactive calls.

How the values were obtained:
[1] = Effective dose for Protease sensitivity; assay type: functional
Summary of the method: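 In vitro translated VDR labeled with [³⁵S]methionine, incubated 20 min at room temperature with ligand (10^-7–10^-11 M), then trypsin digestion 20 min; products resolved on 14% SDS-PAGE and autoradiographed. ED50 is the ligand concentration giving 50% of the maximal level of the major trypsin-resistant fragment. Trypsin level is given as both 15 and 20 µg/mL in the text.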

[2] = target: T1, Vitamin D-binding protein (Homo sapiens) (UniProt P02774); assay: Percentage binding to Human Vitamin D binding protein, relative competitive index (RCI)
T1 sequence (whole entry): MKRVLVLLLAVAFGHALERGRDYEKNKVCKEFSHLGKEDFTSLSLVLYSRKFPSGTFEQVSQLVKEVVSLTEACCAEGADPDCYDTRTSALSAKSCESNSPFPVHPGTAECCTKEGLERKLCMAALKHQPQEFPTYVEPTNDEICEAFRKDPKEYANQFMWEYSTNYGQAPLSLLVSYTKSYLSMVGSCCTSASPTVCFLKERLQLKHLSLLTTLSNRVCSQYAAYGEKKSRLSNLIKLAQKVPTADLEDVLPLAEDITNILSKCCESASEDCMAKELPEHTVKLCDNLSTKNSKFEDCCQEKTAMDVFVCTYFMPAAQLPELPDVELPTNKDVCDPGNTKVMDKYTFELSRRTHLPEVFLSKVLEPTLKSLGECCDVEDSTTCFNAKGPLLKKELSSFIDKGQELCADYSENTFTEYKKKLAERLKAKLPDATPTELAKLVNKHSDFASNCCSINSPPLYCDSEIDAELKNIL
Summary of the method: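 Steroid competition assay with human DBP: increasing unlabeled ligand or 125D standard incubated 4 h at 4 °C with a fixed concentration of [³H]125D. Bound and free ligand separated by charcoal-dextran. RCI calculated relative to 125D, which is set at 100%.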

LNCaP [3] = assay: Inhibition of colony formation assays on LNCaP cells; (NR: not reached at <= 10e -6M); assay type: functional, cell-based; details: Homo sapiens
Summary of the method: (§1)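 Soft agar clonal assay in six-well dishes with two layers: compound mixed into the 0.5% agar under layer, cells (1 × 10³/plate) in the 0.3% agar upper layer. Incubated 12 days at 37 °C in humidified 5% CO2. Colonies expressed as percent of untreated control plates. Triplicate plates per point, each experiment done at least three times; ED50 taken from dose-response curves.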

[4] = target: T2, Vitamin D3 receptor (Gallus gallus) (UniProt O42392); assay: Percentage binding to chick intestinal vitamin D3 receptor, relative competitive index (RCI)
T2 sequence (whole entry): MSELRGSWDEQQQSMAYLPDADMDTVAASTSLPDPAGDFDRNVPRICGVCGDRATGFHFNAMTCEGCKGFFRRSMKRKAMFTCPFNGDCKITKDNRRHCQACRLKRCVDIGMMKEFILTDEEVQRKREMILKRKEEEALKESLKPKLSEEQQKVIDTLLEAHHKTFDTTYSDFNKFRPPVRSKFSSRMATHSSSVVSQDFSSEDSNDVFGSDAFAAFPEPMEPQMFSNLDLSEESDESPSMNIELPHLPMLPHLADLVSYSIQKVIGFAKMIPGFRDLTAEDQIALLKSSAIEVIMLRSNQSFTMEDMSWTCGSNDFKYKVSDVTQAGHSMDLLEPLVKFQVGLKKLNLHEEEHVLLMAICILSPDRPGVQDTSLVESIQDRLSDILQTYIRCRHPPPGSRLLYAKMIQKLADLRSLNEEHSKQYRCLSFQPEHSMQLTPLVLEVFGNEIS
Summary of the method: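 Competition binding to chick intestinal VDR: rising concentrations of competitor or unlabeled 125D incubated 4 h at 4 °C with a defined amount of [³H]125D. Bound ligand separated from free by hydroxyapatite. RCI computed with 125D defined as 100%.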

[5] = Effective dose for transcriptional activation in ROS 17/2.8 osteosarcoma cells; assay type: functional; details: Rattus norvegicus; read-out: ED50 (the source's name)
LNCaP [6] = assay: Inhibition of colony formation assays on LNCaP cells; assay type: functional; details: Homo sapiens, read-out: ED50 (the source's name); summary of the method: as §1
MCF7 = assay: Inhibition of colony formation assays on MCF-7 cells; assay type: functional; details: Homo sapiens, read-out: ED50 (the source's name); summary of the method: as §1
HL-60 = assay: Inhibition of colony formation assays on HL-60 cells; assay type: functional; details: Homo sapiens, read-out: ED50 (the source's name)

RCI [2] [%] | RCI [4] [%] | EC50 [5] [nM] | EC50 (LNCaP [6]) [nM] | EC50 (MCF7) [nM] | EC50 (HL-60) [nM] | SMILES | ED50 [1] [nM] | ED50 (LNCaP [3])
100 | – | – | – | – | – | C=C1/C(=C\C=C2/CCC[C@]3(C)[C@@H]([C@H](C)CCCC(C)(C)O)CC[C@@H]23)C[C@@H](O)C[C@@H]1O | 5.9 | inactive
2.6 | 147 | – | – | – | – | C=C1/C(=C\C=C2/CCC[C@]3(C)[C@@H]([C@@H](C)CCCC(C)(C)O)CC[C@@H]23)C[C@@H](O)C[C@@H]1O | 0.13 | –
2.5 | 38 | 1 | 82 | 1.2 | 0.34 | C=C1/C(=C\C=C2/CCC[C@]3(C)[C@@H](C(CCCC(C)(C)O)CCCC(C)(C)O)CC[C@@H]23)C[C@@H](O)C[C@@H]1O | 180 | –
